# Laboratory results reported in ChEMBL document CHEMBL1124808, “The synthesis and antiallergy activity of 1-(aryloxy)-4-(4-arylpiperazinyl)-2-butanol derivatives” (1990).
# Legend:
# Type in all cases: functional
# [1] = system: Rattus norvegicus; test: Percent change in volume of foot edema of test compound to that of positive control was determined at a dose of 10 mg/kg in rat; […]
# [2] = system: Rattus norvegicus; test: Percent change in volume of foot edema of test compound to that of positive control was determined at a dose of 31.6 mg/kg in rat; […]/-69
# [3] = system: Rattus norvegicus; test: Oral Antiallergic activity in the passive foot anaphylaxis (PFA) assay of various amines at the dose of 3.16 mg/kg; -33/-84
# [4] = system: Rattus norvegicus; test: Percent change in volume of foot edema of test compound to that of positive control was determined at a dose of 31.6 mg/kg in rat; -59/-83
# [5] = system: Rattus norvegicus; test: Percent change in volume of foot edema of test compound to that of positive control was determined at a dose of 10 mg/kg in rat; -2/-65
# [6] = system: Rattus norvegicus; test: Percent change in volume of foot edema of test compound to that of positive control was determined at a dose of 10 mg/kg in rat; -9/-80
# [7] = system: Rattus norvegicus; test: Percent change in volume of foot edema of test compound to that of positive control was determined at a dose of 31.6 mg/kg in rat; -61/-63
# [8] = system: Rattus norvegicus; test: Percent change in volume of foot edema of test compound to that of positive control was determined at a dose of 10 mg/kg in rat; -61/-88
# [9] = system: Rattus norvegicus; test: Percent change in volume of foot edema of test compound to that of positive control was determined at a dose of 31.6 mg/kg in rat; -75/-83
# [10] = system: Rattus norvegicus; test: Oral Antiallergic activity in the passive foot anaphylaxis (PFA) assay of various amines at the dose of 3.16 mg/kg; -38/-78
# [11] = system: Rattus norvegicus; test: Percent change in volume of foot edema of test compound to that of positive control was determined at a dose of 10 mg/kg in rat; +22/-73
# [12] = system: Rattus norvegicus; test: Percent change in volume of foot edema of test compound to that of positive control was determined at a dose of 31.6 mg/kg in rat; -85/-78
# [13] = system: Rattus norvegicus; test: Percent change in volume of foot edema of test compound to that of positive control was determined at a dose of 10 mg/kg in rat; -11/-65
# [14] = system: Rattus norvegicus; test: Percent change in volume of foot edema of test compound to that of positive control was determined at a dose of 31.6 mg/kg in rat; -66/-66
# [15] = system: Rattus norvegicus; test: Percent change in volume of foot edema of test compound to that of positive control was determined at a dose of 31.6 mg/kg in rat; -17/-70
# [16] = system: Rattus norvegicus; test: Percent change in volume of foot edema of test compound to that of positive control was determined at a dose of 10 mg/kg in rat; +14/-44
# [17] = system: Rattus norvegicus; test: Percent change in volume of foot edema of test compound to that of positive control was determined at a dose of 31.6 mg/kg in rat; -48/-84
# [18] = system: Rattus norvegicus; test: Percent change in volume of foot edema of test compound to that of positive control was determined at a dose of 10 mg/kg in rat; -34/-78
# [19] = system: Rattus norvegicus; test: Percent change in volume of foot edema of test compound to that of positive control was determined at a dose of 31.6 mg/kg in rat; -88/-75
# [20] = organism: Cavia porcellus; test: Dose that protects 50% of guinea pig from collapse was determined in guinea pig anaphylaxis assay; conditions: read-out: PD50
# How it was run: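 Guinea pigs dosed by gavage (10 mL/kg) with compound in 0.5% Tween 80/water; reference theophylline 100 mg/kg po. At 1–24 h, exposed in chamber to aerosolized 1% (w/v) egg albumin at 10 L air/min for up to 5 min; protected if no collapse within 5 min. PD50 by Litchfield and Wilcoxon.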
# [21] = system: Rattus norvegicus; test: Percent change in volume of foot edema of test compound to that of positive control was determined at a dose of 31.6 mg/kg in rat; -54/-44
# [22] = system: Rattus norvegicus; test: Percent change in volume of foot edema of test compound to that of positive control was determined at a dose of 10 mg/kg in rat; -10/-44
# [23] = system: Rattus norvegicus; test: Percent change in volume of foot edema of test compound to that of positive control was determined at a dose of 31.6 mg/kg in rat; 39/-78
# [24] = system: Rattus norvegicus; test: Percent change in volume of foot edema of test compound to that of positive control was determined at a dose of 31.6 mg/kg in rat; -40/-81
# [25] = system: Rattus norvegicus; test: Percent change in volume of foot edema of test compound to that of positive control was determined at a dose of 31.6 mg/kg in rat; -83/-69
# [26] = system: Rattus norvegicus; test: Percent change in volume of foot edema of test compound to that of positive control was determined at a dose of 3.16 mg/kg in rat; -50/-84
# [27] = system: Rattus norvegicus; test: Percent change in volume of foot edema of test compound to that of positive control was determined at a dose of 10 mg/kg in rat; -53/-76
# [28] = system: Rattus norvegicus; test: Percent change in volume of foot edema of test compound to that of positive control was determined at a dose of 31.6 mg/kg in rat; -78/-69
# [29] = system: Rattus norvegicus; test: Percent change in volume of foot edema of test compound to that of positive control was determined at a dose of 3.16 mg/kg in rat; -36/-80
# [30] = system: Rattus norvegicus; test: Percent change in volume of foot edema of test compound to that of positive control was determined at a dose of 10 mg/kg in rat; -55/-63
smiles,measurement,setting,value
Cc1cc(OCC(O)CCN2CCN(c3ccccc3)CC2)ccc1Cl (stereo unspecified),PFA,[1],-45
same,PFA,[2],-71
same,PFA,[3],-33
OC(CCN1CCN(c2ccc(Br)cc2)CC1)COc1ccccc1 (stereo unspecified),PFA,[4],-59
same,PFA,[5],-2
OC(CCN1CCN(c2ccc(Cl)c(Cl)c2)CC1)COc1ccccc1 (stereo unspecified),PFA,[6],-9
same,PFA,[7],-61
CC(=O)c1ccc(N2CCN(CCC(O)COc3ccc(Cl)cc3)CC2)cc1 (stereo unspecified),PFA,[8],-61
same,PFA,[9],-75
same,PFA,[10],-38
OC(CCN1CCN(c2cccc(Cl)c2)CC1)COc1ccccc1 (stereo unspecified),PFA,[11],22
same,PFA,[12],-85
Cc1ccc(OCC(O)CCN2CCN(c3ccccc3)CC2)cc1 (stereo unspecified),PFA,[13],-11
same,PFA,[14],-66
OC(CCOc1ccccc1)CN1CCN(c2ccccc2)CC1 (stereo unspecified),PFA,[15],-17
Cc1cc(C)cc(OCC(O)CCN2CCN(c3ccccc3)CC2)c1 (stereo unspecified),PFA,[16],14
same,PFA,[17],-48
OC(CCN1CCN(c2ccccc2)CC1)COc1ccccc1 (stereo unspecified),PFA,[18],-34
same,PFA,[19],-88
same,ED50,[20],40 mg/kg
COc1ccc(OCC(O)CCN2CCN(c3ccccc3)CC2)cc1 (stereo unspecified),PFA,[21],-54
same,PFA,[22],-10
OC(CCN1CCN(c2cccc(C(F)(F)F)c2)CC1)COc1ccccc1 (stereo unspecified),PFA,[23],39
c1ccc(OCCN2CCN(c3ccccc3)CC2)cc1,PFA,[24],-40
OC(CCN1CCN(c2ccccc2)CC1)COc1ccc(Cl)cc1 (stereo unspecified),PFA,[25],-83
same,PFA,[26],-50
same,PFA,[27],-53
same,ED50,[20],6.69 mg/kg
OC(CCN1CCN(c2ccc(F)cc2)CC1)COc1ccc(Cl)cc1 (stereo unspecified),PFA,[28],-78
same,PFA,[29],-36
same,PFA,[30],-55
